Test results taken from ChEMBL document CHEMBL4364256, “Design, synthesis and biological evaluation of antimicrobial diarylimine and -amine compounds targeting the interaction between the bacterial NusB and NusE proteins” (Eur J Med Chem, 2019).
≈ marks a conversion by molar mass, not a printed value.

What was measured:
[1] = tested on: Staphylococcus aureus; experiment: Antimicrobial activity against CA-methicillin-resistant Staphylococcus aureus W46 ST59 incubated for 20 hrs by microdilution method; conditions: W46 ST59, 20 h
[2] = tested on: Staphylococcus aureus; experiment: Antimicrobial activity against Staphylococcus aureus HA W231 ST45 incubated for 20 hrs by microdilution method; assay type: functional; conditions: HA W231 ST45, 20 h
Method in brief: (§1)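 MIC determined by microdilution following Clinical & Laboratory Standards Institute (CLSI) guidelines, read in µg/mL, against a panel of hospital- and community-acquired MRSA strains.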

[3] = tested on: Staphylococcus aureus; experiment: Antimicrobial activity against Staphylococcus aureus ST22 11B086169 incubated for 20 hrs by microdilution method; assay type: functional; conditions: ST22 11B086169, 20 h; method in brief: as §1
[4] = Cytotoxicity against human HaCaT cells assessed as reduction in cell viability after 48 to 72 hrs by MTT assay; assay type: cell-based
[5] = tested on: Streptococcus pneumoniae; experiment: Antimicrobial activity against Streptococcus pneumoniae ATCC 49619 incubated for 20 hrs by microdilution method; assay type: functional; conditions: ATCC 49619, 20 h
Method in brief: (§2)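 Broth microdilution MIC testing done following CLSI guidelines.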

[6] = tested on: Streptococcus pyogenes; experiment: Antimicrobial activity against Streptococcus pyogenes ATCC 19615 incubated for 20 hrs by microdilution method; assay type: functional; conditions: ATCC 19615, 20 h; method in brief: as §2
[7] = tested on: Staphylococcus aureus; experiment: Antimicrobial activity against CA-methicillin-resistant Staphylococcus aureus W4 ST338 incubated for 20 hrs by microdilution method; assay type: functional; conditions: W4 ST338, 20 h; method in brief: as §1
[8] = tested on: Staphylococcus aureus; experiment: microbe, parasite or virus in culture; conditions: ATCC 29213, 20 h
[9] = tested on: Staphylococcus aureus; experiment: Antimicrobial activity against CA-methicillin-resistant Staphylococcus aureus W45 ST59 incubated for 20 hrs by microdilution method; conditions: W45 ST59, 20 h
[10] = tested on: Staphylococcus epidermidis; experiment: Antimicrobial activity against Staphylococcus epidermidis ATCC 12228 incubated for 20 hrs by microdilution method; assay type: functional; conditions: ATCC 12228, 20 h; method in brief: as §2
[11] = tested on: Staphylococcus aureus; experiment: Antimicrobial activity against Staphylococcus aureus ST239 incubated for 20 hrs by microdilution method; assay type: functional; conditions: CN79, 20 h; method in brief: as §1
[12] = Therapeutic index, ratio of CC50 for human A549 cells to 1/2 times MIC for Staphylococcus aureus ATCC 25923; assay type: toxicity; conditions: read-out: TI
[13] = tested on: Enterococcus faecium; experiment: Antimicrobial activity against Enterococcus faecium ATCC 19433 incubated for 20 hrs by microdilution method; assay type: functional; conditions: ATCC 19433, 20 h; method in brief: as §2
[14] = tested on: Streptococcus agalactiae; experiment: Antimicrobial activity against Streptococcus agalactiae ATCC 12386 incubated for 20 hrs by microdilution method; assay type: functional; conditions: ATCC 12386, 20 h; method in brief: as §2
[15] = tested on: Staphylococcus aureus; experiment: Antimicrobial activity against Staphylococcus aureus ATCC BAA44 incubated for 20 hrs by microdilution method; assay type: functional; conditions: ATCC BAA44, 20 h; method in brief: as §1
[16] = tested on: Bacillus subtilis; experiment: Inhibition of N-terminal LgBiT-fused Bacillus subtilis NusB expressed in Escherichia coli BL21(DE3)pLysS interaction with C- terminal SmBiT-fused Bacillus subtilis NusE expressed in Escherichia coli BL21(DE3)pLysS at 100 uM preincubated for 10 mins followed by NusE addition and measured after 10 mins by nano-glo luciferase assay relative to control
Method in brief: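 NusB and NusE were mixed 1:1 at 1 µM in PBS, with compound at 100 µM. The read-out was percent inhibition of the NusB-NusE interaction.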

[17] = Therapeutic index, ratio of CC50 for human HaCaT cells to 1/2 times MIC for Staphylococcus aureus ATCC 25923; assay type: toxicity; conditions: read-out: TI
[18] = Antimicrobial activity against Staphylococcus saprophyticus ATCC 15305 incubated for 20 hrs by microdilution method; assay type: functional, Staphylococcus saprophyticus subsp. saprophyticus; conditions: ATCC 15305, 20 h; method in brief: as §2
[19] = tested on: Acinetobacter baumannii; experiment: Antimicrobial activity against Acinetobacter baumannii ATCC 19606 incubated for 20 hrs by microdilution method; assay type: functional; conditions: ATCC 19606 = CIP 70.34 = JCM 6841, 20 h; method in brief: as §2
[20] = tested on: Staphylococcus aureus; experiment: Antimicrobial activity against Staphylococcus aureus USA300/ST8 incubated for 20 hrs by microdilution method; conditions: USA300 ST8, 20 h
[21] = tested on: Staphylococcus aureus; experiment: Antimicrobial activity against Staphylococcus aureus HA W235 ST5 incubated for 20 hrs by microdilution method; assay type: functional; conditions: HA W235 ST5, 20 h; method in brief: as §1
[22] = Cytotoxicity against human A549 cells assessed as reduction in cell viability after 48 to 72 hrs by MTT assay; assay type: cell-based
[23] = tested on: Staphylococcus aureus; experiment: microbe, parasite or virus in culture; conditions: ATCC 25923, 20 h
[24] = tested on: Enterococcus casseliflavus; experiment: Antimicrobial activity against Enterococcus casseliflavus ATCC 25788 incubated for 20 hrs by microdilution method; assay type: functional; conditions: ATCC 25788, 20 h; method in brief: as §2
[25] = tested on: Staphylococcus aureus; experiment: Antimicrobial activity against Staphylococcus aureus ATCC BAA43 incubated for 20 hrs by microdilution method; assay type: functional; conditions: ATCC BAA43, 20 h; method in brief: as §1
[26] = tested on: Staphylococcus aureus; experiment: Antimicrobial activity against CA-methicillin-resistant Staphylococcus aureus W48 ST217 incubated for 20 hrs by microdilution method; conditions: W48 ST217, 20 h
[27] = microbe, parasite or virus in culture; conditions: Enterobacter cloacae, ATCC 13047, 20 h
[28] = tested on: Staphylococcus aureus; experiment: Antimicrobial activity against CA-methicillin-resistant Staphylococcus aureus W47 ST30 incubated for 20 hrs by microdilution method; assay type: functional; conditions: W47 ST30, 20 h; method in brief: as §1
[29] = tested on: Pseudomonas aeruginosa; experiment: Antimicrobial activity against Pseudomonas aeruginosa ATCC 27853 incubated for 20 hrs by microdilution method; assay type: functional; conditions: ATCC 27853, 20 h; method in brief: as §2
[30] = tested on: Erythrocyte; experiment: Hemolytic activity against human erythrocytes at 0.1 to 10 ug/ml incubated for 45 mins; assay type: ADME, cell-based; conditions: 0.75 h
Method in brief: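 Hemolysis was tested on human blood cells with compound at 0.1, 1 and 10 µg/mL, judged against a nonhemolytic cut-off value.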

[31] = Apparent permeability across apical to basolateral side in human Caco2 cells by LC-MS/MS analysis; assay type: ADME, cell-based; conditions: Caco-2

Row | Structure (SMILES) | MIC [1] [µg/mL] | MIC [2] [µg/mL] | MIC [3] [µg/mL] | CC50 [4] [µM] | MIC [5] [µg/mL] | MIC [6] [µg/mL] | MIC [7] [µg/mL] | MIC [8] [µg/mL] | MIC [9] [µg/mL] | MIC [10] [µg/mL] | MIC [11] [µg/mL] | selectivity ratio [12] | MIC [13] [µg/mL] | inhibition [16] [%] | selectivity ratio [17] | MIC [19] [µg/mL] | CC50 [22] [µM] | MIC [23] [µg/mL] | MIC [27] [µg/mL] | MIC [29] [µg/mL] | also measured
1 | CC(C)(C)c1ccc(NCc2cc([N+](=O)[O-])ccc2O)cc1 | 4 (≈ 13.3 µM) | 4 (≈ 13.3 µM) | 4 (≈ 13.3 µM) | 38.9 | 4 to 8 (≈ 13.3 to 26.6 µM) | 16 (≈ 53.3 µM) | 4 (≈ 13.3 µM) | 4 (≈ 13.3 µM) | 4 (≈ 13.3 µM) | 4 (≈ 13.3 µM) | 4 (≈ 13.3 µM) | 11 | > 256 | 10.8 | 12 | > 256 | 37.2 | 2 (≈ 6.66 µM) | > 256 | > 256 | MIC [14]: 16 µg/mL (≈ 53.3 µM); MIC [15]: 4 µg/mL (≈ 13.3 µM); MIC [18]: 8 µg/mL (≈ 26.6 µM); MIC [20]: 4 µg/mL (≈ 13.3 µM); MIC [21]: 4 µg/mL (≈ 13.3 µM); MIC [24]: 32 µg/mL (≈ 107 µM); MIC [25]: 4 µg/mL (≈ 13.3 µM); MIC [26]: 8 µg/mL (≈ 26.6 µM); MIC [28]: 4 µg/mL (≈ 13.3 µM)
2 | CC(C)(C)c1cccc(NCc2cc([N+](=O)[O-])ccc2O)c1 | 8 (≈ 26.6 µM) | 8 (≈ 26.6 µM) | 8 (≈ 26.6 µM) | 20.2 | 8 (≈ 26.6 µM) | 16 (≈ 53.3 µM) | 4 (≈ 13.3 µM) | 4 (≈ 13.3 µM) | 8 (≈ 26.6 µM) | 16 (≈ 53.3 µM) | 8 (≈ 26.6 µM) | 6 | 32 (≈ 107 µM) | 39.5 | 6 | > 256 | 18.3 | 2 (≈ 6.66 µM) | > 256 | > 256 | MIC [14]: 16 µg/mL (≈ 53.3 µM); MIC [15]: 8 µg/mL (≈ 26.6 µM); MIC [18]: 1 µg/mL (≈ 3.33 µM); MIC [20]: 8 µg/mL (≈ 26.6 µM); MIC [21]: 4 µg/mL (≈ 13.3 µM); MIC [24]: 32 µg/mL (≈ 107 µM); MIC [25]: 2 µg/mL (≈ 6.66 µM); MIC [26]: 4 µg/mL (≈ 13.3 µM); MIC [28]: 4 µg/mL (≈ 13.3 µM)
3 | O=[N+]([O-])c1ccc(O)c(/C=N/c2ccccc2Cl)c1 |  |  |  | 347 | 64 (≈ 231 µM) |  |  | 16 (≈ 57.8 µM) |  |  |  | 119 | > 256 | 45.7 | 96 | 256 (≈ 925 µM) | 432 | 2 (≈ 7.23 µM) | > 256 | > 256 | 
4 | C#Cc1cccc(NCc2cc(Cl)cc(Cl)c2O)c1 |  |  |  | 108 | 256 (≈ 876 µM) |  |  | 4 (≈ 13.7 µM) |  |  |  | 33 | 32 (≈ 110 µM) | 50.6 | 32 | > 256 | 112 | 2 (≈ 6.85 µM) | > 256 | > 256 | 
5 | O=[N+]([O-])c1ccc(O)c(CNc2ccccc2C(F)(F)F)c1 | 2 (≈ 6.41 µM) | 4 (≈ 12.8 µM) | 4 (≈ 12.8 µM) | 18.3 | 8 (≈ 25.6 µM) | 16 (≈ 51.2 µM) | 2 (≈ 6.41 µM) | 2 (≈ 6.41 µM) | 4 (≈ 12.8 µM) | 2 (≈ 6.41 µM) | 4 (≈ 12.8 µM) | 6 | 8 (≈ 25.6 µM) | 61.5 | 6 | 128 (≈ 410 µM) | 20 | 2 (≈ 6.41 µM) | 256 (≈ 820 µM) | > 256 | MIC [14]: 16 µg/mL (≈ 51.2 µM); MIC [15]: 4 µg/mL (≈ 12.8 µM); MIC [18]: 4 µg/mL (≈ 12.8 µM); MIC [20]: 2 µg/mL (≈ 6.41 µM); MIC [21]: 2 µg/mL (≈ 6.41 µM); MIC [24]: 64 µg/mL (≈ 205 µM); MIC [25]: 4 µg/mL (≈ 12.8 µM); MIC [26]: 2 µg/mL (≈ 6.41 µM); MIC [28]: 4 µg/mL (≈ 12.8 µM)
6 | O=[N+]([O-])c1ccc(O)c(CNc2cccc(Cl)c2)c1 | 8 (≈ 28.7 µM) | 8 (≈ 28.7 µM) | 4 (≈ 14.4 µM) |  | 8 (≈ 28.7 µM) | 16 (≈ 57.4 µM) | 8 (≈ 28.7 µM) | 4 (≈ 14.4 µM) | 8 (≈ 28.7 µM) | 8 (≈ 28.7 µM) | 16 (≈ 57.4 µM) |  | 32 (≈ 115 µM) | 34.9 |  | 128 (≈ 459 µM) |  | 4 (≈ 14.4 µM) | 256 (≈ 919 µM) | > 256 | Activity [30]: Non-Toxic; MIC [14]: 32 µg/mL (≈ 115 µM); MIC [15]: 8 µg/mL (≈ 28.7 µM); MIC [18]: 16 µg/mL (≈ 57.4 µM); MIC [20]: 8 µg/mL (≈ 28.7 µM); MIC [21]: 8 µg/mL (≈ 28.7 µM); MIC [24]: 32 µg/mL (≈ 115 µM); MIC [25]: 4 µg/mL (≈ 14.4 µM); Papp A→B [31]: 14.9 ×10⁻⁶ cm/s; MIC [26]: 8 µg/mL (≈ 28.7 µM); MIC [28]: 8 µg/mL (≈ 28.7 µM)
